# According to ChEMBL document CHEMBL1140686, “Indanylacetic acids as PPAR-delta activator insulin sensitizers” (Bioorg Med Chem Lett, 2007):
# Active and inactive are the calls of the source. The rule behind the calls is not given here.
# Key:
# Homo sapiens = species on record: Homo sapiens; assay: Selectivity for PPARdelta over PPARalpha
# Method in brief: (§1)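 FRET coactivator-recruitment assay run with the PPAR-δ ligand binding domain (GST-tagged human PPAR-δ LBD) and separately with the PPAR-α ligand binding domain. Compounds were incubated with europium-labelled anti-GST antibody, biotinylated TRAP220 coactivator protein and streptavidin-labelled APC. Read in a fluorimeter at excitation 340 nm and emission 615 and 665 nm.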
# [1] = molecular target: T1, Peroxisome proliferator-activated receptor alpha (Homo sapiens, UniProt Q07869); assay: (§2) Agonist activity at PPARalpha by FRET assay; assay type: functional; method in brief: as §1
# T1 sequence (Q07869 whole entry): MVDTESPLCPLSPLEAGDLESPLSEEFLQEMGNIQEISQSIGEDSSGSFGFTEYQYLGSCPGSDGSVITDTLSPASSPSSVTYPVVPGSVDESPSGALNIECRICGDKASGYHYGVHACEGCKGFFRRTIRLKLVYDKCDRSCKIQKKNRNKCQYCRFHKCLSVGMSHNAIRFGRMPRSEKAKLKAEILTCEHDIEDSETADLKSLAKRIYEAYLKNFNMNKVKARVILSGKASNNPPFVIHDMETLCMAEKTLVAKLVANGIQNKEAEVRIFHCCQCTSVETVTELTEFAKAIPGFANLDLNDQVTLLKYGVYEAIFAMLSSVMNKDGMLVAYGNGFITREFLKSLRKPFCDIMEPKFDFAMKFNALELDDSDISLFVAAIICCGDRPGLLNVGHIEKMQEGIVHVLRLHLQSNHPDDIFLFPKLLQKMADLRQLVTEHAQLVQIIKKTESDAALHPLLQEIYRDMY
# 3T3-L1 = assay: Induction of insulin receptor in mouse 3T3L1 cells assessed as insulin sensitizing activity; assay type: functional, cell-based; settings: for EC50: Mus musculus, 3T3-L1
# Method in brief: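 3T3-L1 preadipocytes grown about 1 week to 2 days post-confluence, then exposed 2 days to compound plus 0.5 µM IGF-1 in DMEM/10% FBS/2 mM glutamine/pen-strep, then 4 days in plain medium. Cells bound 0.1 nM [125I]insulin ± 100 nM unlabeled insulin for 1 h at room temperature, were washed and lysed in 1 N NaOH, then gamma-counted. EC50 taken where a plateau was reached; percent maximal stimulation recorded.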
# Mus musculus [2] = assay: Reduction in blood glucose level in db/db mouse at 3 mg/kg, po; assay type: functional, organism-based; parameters: dose 3 mg/kg
# Mus musculus [3] = assay: Increase in serum HDL level in hApoA1 mouse model at 30 mg/kg, po; assay type: functional
# Mus musculus [4] = assay: Decrease in serum triglyceride level in hApoA1 mouse model at 30 mg/kg, po; assay type: functional; parameters: scale not given: the % may be the effect or the level left
# [5] = molecular target: T2, Peroxisome proliferator-activated receptor alpha (Homo sapiens) (UniProt Q07869); assay: as §2; assay type: functional; method in brief: as §1
# T2 sequence (whole entry): T1 sequence (Q07869 whole entry)
# Mus musculus [6] = assay: Reduction in blood glucose level in db/db mouse at 10 mg/kg, po; assay type: functional, organism-based; parameters: dose 10 mg/kg
# Mus musculus [7] = assay: Increase in serum HDL level in hApoA1 mouse model at 10 mg/kg, po; assay type: functional
# Mus musculus [8] = assay: Decrease in serum triglyceride level in hApoA1 mouse model at 10 mg/kg, po; assay type: functional; parameters: scale not given: the % may be the effect or the level left
# [9] = molecular target: Peroxisome proliferator-activated receptor delta (Homo sapiens) (UniProt Q03181); assay: Agonist activity at GST-tagged human PPARdelta by FRET assay
# Sequence of Peroxisome proliferator-activated receptor delta (Homo sapiens) (Q03181 whole entry, looked up): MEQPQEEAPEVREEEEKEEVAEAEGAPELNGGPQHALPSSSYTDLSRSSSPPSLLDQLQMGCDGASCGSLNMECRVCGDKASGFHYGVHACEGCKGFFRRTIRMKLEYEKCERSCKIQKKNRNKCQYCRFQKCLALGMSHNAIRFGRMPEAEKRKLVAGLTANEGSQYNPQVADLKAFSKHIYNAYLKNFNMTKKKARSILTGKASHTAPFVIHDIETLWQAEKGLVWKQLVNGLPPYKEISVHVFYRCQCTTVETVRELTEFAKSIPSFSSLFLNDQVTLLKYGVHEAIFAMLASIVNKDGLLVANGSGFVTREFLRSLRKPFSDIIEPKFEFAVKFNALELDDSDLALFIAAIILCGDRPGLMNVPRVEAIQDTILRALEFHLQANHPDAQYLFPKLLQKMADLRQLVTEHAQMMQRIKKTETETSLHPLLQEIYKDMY
EC50 [1] [µM],SMILES,EC50 (3T3-L1) [nM],further results
,COC(C(=O)O)C1CCc2cc(OCCc3nc(-c4ccccc4)oc3C)ccc21 (centres undefined),,Ratio EC50 (Homo sapiens): 0.15
2.72,Cc1oc(-c2ccc(-c3ccccc3)cc2)nc1CCOc1ccc2c(c1)CC[C@H]2CC(=O)O,45,Activity (Mus musculus [2]): Active; Activity (Mus musculus [3]): 29%; Activity (Mus musculus [4]): 38%
6.79,Cc1cccc(-c2nc(CCOc3ccc4c(c3)CC[C@H]4CC(=O)O)c(C)s2)c1,50,
2.46,Cc1oc(-c2ccccc2)nc1CCOc1ccc2c(c1)CC[C@H]2CC(=O)O,231,
10,COc1ccc(-c2nc(C)c(CCOc3ccc4c(c3)CC[C@H]4CC(=O)O)n2C)cc1,5560,Activity (3T3-L1): 41%
10,Cc1oc(-c2cccc(C#N)c2)nc1CCOc1ccc2c(c1)CC[C@H]2CC(=O)O,164,
10,CCCc1oc(-c2ccccc2)nc1CCOc1ccc2c(c1)CC[C@H]2CC(=O)O,3000,Activity (3T3-L1): 32%
0.559,Cc1sc(-c2ccc(C(C)C)cc2)nc1CCOc1ccc2c(c1)CC[C@H]2CC(=O)O,25,
9.98,Cc1oc(-c2ccc(C#N)cc2)nc1CCOc1ccc2c(c1)CC[C@H]2CC(=O)O,301,
10,Cc1nc(-c2ccccc2)n(C)c1CCOc1ccc2c(c1)CC[C@H]2CC(=O)O,5940,Activity (3T3-L1): 19%
10,Cc1c(CCOc2ccc3c(c2)CC[C@H]3CC(=O)O)nc(-c2ccccc2)n1C,608,Activity (3T3-L1): 55%
10,Cc1nc(-c2ccc(-c3ccccc3)cc2)n(C)c1CCOc1ccc2c(c1)CC[C@H]2CC(=O)O,71,
0.22,Cc1oc(-c2ccccc2)nc1CCOc1ccc2c(c1)CCC2C(C)C(=O)O (centres undefined),,Ratio EC50 (Homo sapiens): 1.8
10,COc1ccc(-c2nc(CCOc3ccc4c(c3)CC[C@H]4CC(=O)O)c(C)n2C)cc1,644,Activity (3T3-L1): 56%
1.89,COc1cccc(-c2nc(CCOc3ccc4c(c3)CC[C@H]4CC(=O)O)c(C)o2)c1,82,
0.89,Cc1oc(-c2ccccc2)nc1CCOc1ccc2c(c1)CCC2CC(=O)O (centres undefined),,Ratio EC50 (Homo sapiens): 32
0.798,COc1ccc(-c2nc(CCOc3ccc4c(c3)CC[C@H]4CC(=O)O)c(C)o2)cc1,29,
0.444,Cc1ccc(-c2nc(CCOc3ccc4c(c3)CC[C@H]4CC(=O)O)c(C)o2)cc1,24,
10,CCOc1ccc(-c2nc(CCOc3ccc4c(c3)CC[C@H]4CC(=O)O)c(C)s2)cc1,165,
10,Cc1sc(-c2ccc(-c3ccccc3)cc2)nc1CCOc1ccc2c(c1)CC[C@H]2CC(=O)O,270,
6.53,Cc1sc(-c2cccc(F)c2)nc1CCOc1ccc2c(c1)CC[C@H]2CC(=O)O,140,
10,CCc1ccc(-c2nc(CCOc3ccc4c(c3)CC[C@H]4CC(=O)O)c(C)n2C)cc1,103,
1.19,Cc1oc(-c2ccc(Cl)cc2)nc1CCOc1ccc2c(c1)CC[C@H]2CC(=O)O,212,
2.27,Cc1sc(-c2ccc(F)cc2)nc1CCOc1ccc2c(c1)CC[C@H]2CC(=O)O,544,
10,Cc1sc(-c2ccccc2)nc1CCOc1ccc2c(c1)CC[C@H]2CC(=O)O,267,Activity (3T3-L1): 60%
0.594,Cc1ccc(-c2nc(CCOc3ccc4c(c3)CC[C@H]4CC(=O)O)c(C)s2)cc1,65,
7.94,Cc1sc(-c2ccc(OC(F)(F)F)cc2)nc1CCOc1ccc2c(c1)CC[C@H]2CC(=O)O,225,

EC50 [1] [µM],SMILES,EC50 (3T3-L1) [nM],further results
0.078,CCc1ccc(-c2nc(CCOc3ccc4c(c3)CC[C@H]4CC(=O)O)c(C)o2)cc1,27,
10,Cc1c(CCOc2ccc3c(c2)CC[C@H]3CC(=O)O)nc(-c2ccc(-c3ccccc3)cc2)n1C,54,
1.69,Cc1oc(-c2cccc(F)c2)nc1CCOc1ccc2c(c1)CC[C@H]2CC(=O)O,371,
10,Cc1sc(-c2cccc(C(F)(F)F)c2)nc1CCOc1ccc2c(c1)CC[C@H]2CC(=O)O,45,
1.15,Cc1cccc(-c2nc(CCOc3ccc4c(c3)CC[C@H]4CC(=O)O)c(C)o2)c1,101,
0.504,Cc1oc(-c2ccc(F)cc2)nc1CCOc1ccc2c(c1)CC[C@H]2CC(=O)O,354,
0.546,Cc1oc(-c2ccc(C(C)(C)C)cc2)nc1CCOc1ccc2c(c1)CC[C@H]2CC(=O)O,,
1.02,CCc1oc(-c2ccc(C)cc2)nc1CCOc1ccc2c(c1)CC[C@H]2CC(=O)O,30,
3.28,COc1ccc(-c2nc(CCOc3ccc4c(c3)CC[C@H]4CC(=O)O)c(C)s2)cc1,166,
7.47,Cc1oc(-c2ccccc2)nc1CCOc1ccc2c(c1)CC(C)C2CC(=O)O (centres undefined),5440,Activity [5]: 11%; Activity (3T3-L1): 58%
10,CCc1ccc(-c2nc(C)c(CCOc3ccc4c(c3)CC[C@H]4CC(=O)O)n2C)cc1,155,
1.21,Cc1sc(-c2ccc3c(c2)OCO3)nc1CCOc1ccc2c(c1)CC[C@H]2CC(=O)O,66,
6.96,COc1cccc(-c2nc(CCOc3ccc4c(c3)CC[C@H]4CC(=O)O)c(C)s2)c1,32,
10,Cc1sc(-c2ccccc2F)nc1CCOc1ccc2c(c1)CC[C@H]2CC(=O)O,1620,
10,O=C(O)C[C@@H]1CCc2cc(OCCc3nc(-c4ccccc4)oc3CCc3ccccc3)ccc21,> 3000,Activity (3T3-L1): 9%
1.57,Cc1oc(-c2cccc(Cl)c2)nc1CCOc1ccc2c(c1)CC[C@H]2CC(=O)O,200,
,CN(CCOc1ccc(CC2SC(=O)NC2=O)cc1)c1ccccn1 (centres undefined),,Activity (Mus musculus [6]): Active
2.53,CCc1ccc(-c2nc(CCOc3ccc4c(c3)CC[C@H]4CC(=O)O)c(CC)o2)cc1,35,
10,CCc1oc(-c2ccccc2)nc1CCOc1ccc2c(c1)CC[C@H]2CC(=O)O,186,
,Cc1cc(SCc2sc(-c3ccc(C(F)(F)F)cc3)nc2C)ccc1OCC(=O)O [GW501516],,Activity (Mus musculus [7]): 30%; Activity (Mus musculus [8]): 33%
10,Cc1oc(-c2ccccc2)nc1CCOc1ccc2c(c1)C(C)(C)CC2CC(=O)O (centres undefined),253,Activity [5]: 7.5%; Activity (3T3-L1): 66%; Activity [9]: 38%
0.13,CCC(C(=O)O)C1CCc2cc(OCCc3nc(-c4ccccc4)oc3C)ccc21 (centres undefined),,Ratio EC50 (Homo sapiens): 0.22
0.3,Cc1oc(-c2ccc(C(C)C)cc2)nc1CCOc1ccc2c(c1)CC[C@H]2CC(=O)O,33,
10,Cc1oc(-c2ccccc2)nc1CCOc1ccc2c(c1)OCC2CC(=O)O (centres undefined),,Activity [5]: 15%
10,Cc1sc(-c2ccc(Cl)cc2)nc1CCOc1ccc2c(c1)CC[C@H]2CC(=O)O,970,
2.19,Cc1oc(-c2ccccc2)nc1CCOc1ccc2c(c1)CCC[C@H]2CC(=O)O,,Activity [5]: 58%; Activity [9]: 50%
